Source: PubChem
A selection: hits, their analogues and other compounds. The true share with any hit is near 2.7%.
Wee1 stabilizer: blocks degradation of human Wee1 kinase; P30291; HeLa Luc-Wee1K328M stability, luciferase luminescence; 100% = proteasome inhibitor MG132 effect; reporter increase, % at 5 µM; hit rate 1.2% among 220,000; AID 1321;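 active = activation above the mean of all tested compounds plus 3 SD, set per screening run, cut at about 8.8% in these data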;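 note: cells exposed to compound for 20 h before luminescence read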
RBBP9 inh: human RBBP9 hydrolase inhibition | O75884 | recombinant RBBP9, FP-Rh probe fluorescence polarization | inhibition, % at 7.94 µM | hit rate 0.2% among 220,000 | AID 1515;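 active = inhibition above the campaign mean of all tested compounds plus 3 SD, cut at about 14% in these data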
Target sequence (O75884 whole entry, looked up): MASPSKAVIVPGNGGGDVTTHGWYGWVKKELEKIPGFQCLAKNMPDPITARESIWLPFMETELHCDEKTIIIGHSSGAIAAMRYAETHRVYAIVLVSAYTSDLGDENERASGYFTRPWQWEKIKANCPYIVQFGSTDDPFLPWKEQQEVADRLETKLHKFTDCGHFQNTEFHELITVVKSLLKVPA
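Assay system: recombinant human RBBP9; Reagent: Serine-hydrolase probe FP-Rh, 375 nM pre-mixing; Doses: 7.94 µM single dose, 0.794% DMSO; Incubation: 30 min then 45 min, 25 °C; Detection: fluorescence polarization (mP), excitation 525 nm, emission 598 nm; Evaluation: percent inhibition from mP, scaled between DMSO and no-protein wells.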
zVAD death inh: blocks zVAD induced death of L929 cells; L929 zVAD necroptosis rescue, ATP luminescence, 24 h; with zVAD 60 µM; viability rescue, % at 10 µM; hit rate 0.38% among 220,000; AID 1377;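 active = activation, scaled between plate controls, above about 75%, limit read from the data; inactive = activation under that limit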
PfM18AAP inh-1: blocks P. falciparum M18 aspartyl aminopeptidase; recombinant PfM18AAP, H-Glu-NHMec fluorogenic cleavage; inhibition, % at 7.35 µM; hit rate 1.2% among 290,000; AID 1822;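 active = inhibition above the campaign mean inhibition over all tested compounds plus 3 SD, cut at about 28% in these data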
p97 inhibitor: human p97 ATPase inhibition; recombinant p97 ATPase, Kinase-Glo ATP luminescence, 3 h; inhibition, % at 8 µM; hit rate 0.42% among 220,000; AID 1481; in the data active = inhibition above about 15%
TNF death inh: TNF-alpha cell death inhibition in Jurkat FADD-/- cells; activation (protection from cell death), % at 10 µM; hit rate 0.068% among 220,000; Jurkat FADD-/- TNF necroptosis rescue, ATP luminescence, 24 h; 0 = TNF only, 100 = no-TNF cells;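 active = activation, meaning protection from cell death, of at least 50% relative to plate controls; inactive = activation below 50%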;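 note: necroptosis triggered by 40 ng/mL TNF-alpha added together with compound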
PfM18AAP inh-2: PfM18AAP inhibition, confirmation; shares compounds with PfM18AAP inh-1; recombinant PfM18AAP, H-Glu-NHMec fluorogenic cleavage; inhibition, % at 7.35 µM; hit rate 28% among 2,400;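 active = mean inhibition over replicate wells above the hit cutoff set for the earlier primary screen, cut at about 29% in these data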
CTSL1 confirm: Cathepsin L (human) inhibition, confirmation. purified cathepsin L1, Z-Leu-Arg-MCA fluorescence. shares compounds with PfM18AAP inh-1. inhibition, % at 5.96 µM. 2,400 tested, under 10 active;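 active = average inhibition across replicates above the hit cutoff set in the earlier primary screen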
Target sequence (P07711 whole entry, looked up): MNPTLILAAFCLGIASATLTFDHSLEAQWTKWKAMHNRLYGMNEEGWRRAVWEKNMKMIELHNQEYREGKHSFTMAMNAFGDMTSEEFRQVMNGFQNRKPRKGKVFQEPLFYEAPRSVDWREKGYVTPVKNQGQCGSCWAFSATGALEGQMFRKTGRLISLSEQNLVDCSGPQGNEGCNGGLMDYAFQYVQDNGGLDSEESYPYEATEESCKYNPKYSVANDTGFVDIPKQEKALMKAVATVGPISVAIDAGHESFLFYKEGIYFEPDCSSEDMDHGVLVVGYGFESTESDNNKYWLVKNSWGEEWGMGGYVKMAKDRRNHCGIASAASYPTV
Each line names hits and unclear results; the compound was inactive in the other large screens (follow-up assays come after a bar, where shown).

Cc1ccccc1NC(=O)/C=C1\SC(=O)NC1=O	none
COc1ccccc1NC(=O)Nn1cnnc1	PfM18AAP inh-1 65.0 | PfM18AAP inh-2 51.3 | CTSL1 confirm inactive
CSc1cccc(N/C(=N/S(=O)(=O)c2ccccc2)NN)c1	PfM18AAP inh-1 38 (no result: Wee1 stabilizer, RBBP9 inh, zVAD death inh, p97 inhibitor, TNF death inh) | PfM18AAP inh-2 inactive | CTSL1 confirm inactive
Nc1c(C(=O)c2ccc(Cl)cc2)sc2nsc(SCCN3CCOCC3)c12	PfM18AAP inh-1 34 | PfM18AAP inh-2 inactive | CTSL1 confirm inactive
CCOC(=O)Cn1c(=NC(=O)CSC(C)=O)sc2cc(OC)ccc21	none
COc1ccc(OC)c(NC(=O)NC2(C(F)(F)F)Oc3ccccc3O2)c1	PfM18AAP inh-1 63 | PfM18AAP inh-2 inactive | CTSL1 confirm inactive
O=C1N(c2cccc3ccccc23)C(c2ccccc2)N2CCCN12 (centres undefined)	none
COc1cc(-c2nc3cnccn3c2Nc2ccc3c(c2)OCCO3)ccc1O	none
COCCCNC(=O)CC1C(=O)N(Cc2ccccc2)C(C)c2nc3ccccc3n21 (centres undefined)	none
Cc1ccc(NS(=O)(=O)c2cc(C(=O)Nc3cccc(N(C)S(C)(=O)=O)c3)ccc2C)c(C)c1	none
Cc1cc(NC(=O)CSc2nnc(-c3ccco3)o2)no1	PfM18AAP inh-1 47 | PfM18AAP inh-2 inactive | CTSL1 confirm inactive
CN(C)c1ccc(NC(=S)c2ccc3ccccc3n2)cc1	PfM18AAP inh-1 35 (no result: Wee1 stabilizer, RBBP9 inh, zVAD death inh, p97 inhibitor, TNF death inh) | PfM18AAP inh-2 inactive | CTSL1 confirm inactive
CN(C)c1ccc(C2Nc3ccccc3C(=O)N2NS(C)(=O)=O)cc1 (centres undefined)	none (no result: Wee1 stabilizer, RBBP9 inh, zVAD death inh, p97 inhibitor, TNF death inh)
CCOC(=O)N1CCN(C(=O)CSc2ccc(-c3cccnc3)nn2)CC1	none
Cc1cc(C(F)(F)F)n(-c2ccc(N)cc2)n1	none
N#C/C(=C(/O)CSc1ncn[nH]1)c1nc2ccccc2[nH]1	PfM18AAP inh-1 64 | PfM18AAP inh-2 inactive | CTSL1 confirm inactive
CC(C)Cn1c(N)c(C(=O)COC(=O)COc2cccc(C(F)(F)F)c2)c(=O)n(C)c1=O	none (no result: Wee1 stabilizer, RBBP9 inh, zVAD death inh, p97 inhibitor, TNF death inh)
COC(=O)Cc1sc(-c2ccccn2)nc1-c1ccccc1	PfM18AAP inh-1 33 | PfM18AAP inh-2 inactive | CTSL1 confirm inactive
Cc1c(NC(=O)c2cccs2)c(=O)n(-c2ccccc2)n1C	none
CCCCNC(=O)NC1(C(F)(F)F)Oc2ccccc2O1	PfM18AAP inh-1 81 | PfM18AAP inh-2 inactive | CTSL1 confirm inactive
O=C(OCCOCCN=C1NS(=O)(=O)c2ccccc21)c1ccccc1	none (no result: Wee1 stabilizer, RBBP9 inh, zVAD death inh, p97 inhibitor, TNF death inh)
CCOc1ccccc1C(=O)NC(C(=O)Nc1cccnc1)C(C)C (centres undefined)	none
CNC(=S)Nc1ccc(OCc2ccccc2)cc1	none
O=c1[nH]c2ccccc2c(O)c1O	RBBP9 inh 16, PfM18AAP inh-1 46 | PfM18AAP inh-2 inactive | CTSL1 confirm inactive
CC(=O)NC1(C(Cl)(Cl)Cl)Oc2ccccc2O1	none
COc1cc(NC(=O)Nn2cnnc2)cc(OC)c1OC	PfM18AAP inh-1 69.3 (no result: Wee1 stabilizer, RBBP9 inh, zVAD death inh, p97 inhibitor, TNF death inh) | PfM18AAP inh-2 53.6 | CTSL1 confirm inactive
NS(=O)(=O)c1ccc(CCNC(=O)NC2(C(F)(F)F)Oc3ccccc3O2)cc1	PfM18AAP inh-1 67 | PfM18AAP inh-2 inactive | CTSL1 confirm inactive
Cc1cccnc1Nc1nc(-c2ccc(O)cc2O)cs1	PfM18AAP inh-1 32 | PfM18AAP inh-2 inactive | CTSL1 confirm inactive
O=c1[nH]c(=S)[nH]nc1Cc1ccccc1	PfM18AAP inh-1 38.0 | PfM18AAP inh-2 inactive | CTSL1 confirm inactive
CC(=O)N1CCN(c2ccc(N=Cc3c(O)n(Cc4ccccc4)c(=O)[nH]c3=O)cc2)CC1	PfM18AAP inh-1 33.1 | PfM18AAP inh-2 inactive | CTSL1 confirm inactive
COc1ccc(Cc2nc(C)cc(Cl)n2)cc1[N+](=O)[O-]	none (no result: Wee1 stabilizer, RBBP9 inh, zVAD death inh, p97 inhibitor, TNF death inh)
O=[N+]([O-])c1cc2c(cc1/C=N/NS(=O)(=O)c1ccc(Br)cc1)OCO2	PfM18AAP inh-1 49.7 | PfM18AAP inh-2 inactive | CTSL1 confirm inactive
Cc1ccc(NC(=O)CNC2CCCCC2)cc1Cl	none (no result: Wee1 stabilizer, RBBP9 inh, zVAD death inh, p97 inhibitor, TNF death inh)
C=CCNC(=O)N1CCC(n2nccc2NC(=O)CCCc2ccccc2)CC1	none (no result: Wee1 stabilizer, RBBP9 inh, zVAD death inh, p97 inhibitor, TNF death inh)
COc1cc(-c2nc3ccc(C)cn3c2Nc2ccc3c(c2)OCCO3)ccc1O	PfM18AAP inh-1 41 (no result: zVAD death inh) | PfM18AAP inh-2 41 | CTSL1 confirm inactive
CCc1nnc(N/N=C/c2ccccc2Cl)n1N	PfM18AAP inh-1 39 | PfM18AAP inh-2 inactive | CTSL1 confirm inactive
CC(C)(C)c1ccc(O)c(N)c1	PfM18AAP inh-1 46.2 | PfM18AAP inh-2 75.8 | CTSL1 confirm inactive
